Test [1] relates to BV-2. In words: Antiinflammatory activity against mouse BV2 cells assessed as inhibition of LPS-induced nitric oxide production at 1 uM after 24 hrs by griess assay relative to control. It counts as functional. The note with it: BV-2, 24 h. The method, boiled down:
(§1)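 BV2 cells preincubated 24 h, then exposed to compounds and stimulated with LPS (E. coli 055:B5) for 24 h. Supernatant mixed with equal volume Griess reagent, 5 min at room temperature in the dark; absorbance read at 540 nm for NO. Curcumin as positive control.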

The next test concerns HCT-8. In words: Cytotoxicity against human HCT8 cells by MTT assay. It counts as functional, cell-based.
Another test concerns HCT-116. In words: Cytotoxicity against human HCT116 cells by MTT assay. Format: functional, cell-based.
For a further test, the system named is Bel-7402. In words: Cytotoxicity against human Bel7402 cells by MTT assay. It counts as functional, cell-based.
The species entered for a further test is Homo sapiens. In words: Cytotoxicity against human […] cells by MTT assay. It counts as functional, cell-based.
A further test relates to A549. In words: Cytotoxicity against human A549 cells by MTT assay. Format: functional, cell-based.
For a further test, the system named is A2780. In words: Cytotoxicity against human A2780 cells by MTT assay. Format: functional, cell-based.
Test [2] relates to BV-2. In words: Antiinflammatory activity against mouse BV2 cells assessed as inhibition of LPS-induced nitric oxide production after 24 hrs by griess assay. Format: functional, cell-based. Particulars: BV-2, 24 h. In short, it runs like this: as §1

The source of these data is ChEMBL document CHEMBL4130509, “Sesquiterpenes from the Endophyte Glomerella cingulata” (J Nat Prod, 2017).

Calls of active or inactive are those of the source. The rule behind the calls is not given here.

Turning to `COC(=O)[C@@H](C)c1cc2c(cc1O)C(=O)C=CC2(C)C`, in the test on BV-2 [1], the inhibition at 1 µM is 50.6%. In addition, the outcome in the test with HCT-8, with HCT-116, in the test on Bel-7402, in the test listed under Homo sapiens, with A549 and in the test on A2780 was inactive.
Regarding `CC(=O)O[C@H]1[C@@H]2O[C@H]2[C@H]2C[C@@]3(O)OC[C@@]4(C)O[C@]43C[C@]2(C)[C@H]1C`, the outcome with HCT-8, in the test with HCT-116, in the test on Bel-7402, in the test listed under Homo sapiens, in the test with A549 and in the test with A2780 was inactive.
On to `CC1=C2C[C@@]3(C)C(=C[C@]2(O)OC1=O)C(=O)C=C[C@@H]3C`, for which, in the test with BV-2 [1], the inhibition at 1 µM worked out at 29.4%. Also, the result in the test with HCT-8, in the test with HCT-116, in the test on Bel-7402, in the test filed under Homo sapiens, with A549 and in the test with A2780 was inactive.
Take `CO[C@]12C=C3C(=O)C=C[C@H](C)[C@@]3(C)CC1=C(C)C(=O)O2`: the inhibition at 1 µM in the test with BV-2 [1] is 36.1%. In addition, the outcome in the test on HCT-8, in the test on HCT-116, in the test on Bel-7402, in the test filed under Homo sapiens, with A549 and in the test on A2780 was inactive.
As for `CO[C@@]12OC(=O)C(C)=C1C[C@@]1(C)[C@H](C(=O)C=C[C@@H]1C)[C@@H]2O`, the result in the test on HCT-8, in the test on HCT-116, with Bel-7402, in the test filed under Homo sapiens, in the test with A549 and with A2780 was inactive.
On to `CC(=O)O[C@H]1[C@H]2O[C@H]2C2=CC(=O)[C@]3(C[C@]2(C)[C@H]1C)O[C@]3(C)C=O`, for which the result with HCT-8, in the test on HCT-116, with Bel-7402, in the test filed under Homo sapiens, with A549 and with A2780 was inactive.
For the compound `COc1cc(/C=C/C(=O)CC(=O)/C=C/c2ccc(O)c(OC)c2)ccc1O` [CURCUMIN], the IC50 in the test on BV-2 [2] turned out to be 4 µM.
In the case of `COC(=O)[C@H]1CCC(=O)N1Cc1cc(OC)c2c(OC)cc3cc(OCc4ccccc4)ccc3c2c1`, the outcome in the test on HCT-8, in the test with HCT-116, with Bel-7402, in the test filed under Homo sapiens, in the test with A549 and in the test on A2780 was inactive.
As for `C=C(C)[C@@H]1C[C@@]2(C)C(=CC1=O)[C@@H]1O[C@@H]1[C@H](O)[C@@H]2C`, the outcome in the test with HCT-8, in the test on HCT-116, in the test with Bel-7402, in the test listed under Homo sapiens, in the test on A549 and with A2780 was inactive.
